Measured values taken from ChEMBL document CHEMBL3817734, “Structure-activity relationships of vanillic acid ester analogs in inhibitory effect of antigen-mediated degranulation in rat basophilic leukemia RBL-2H3 cells” (Bioorg Med Chem Lett, 2016).
The source made the active and inactive calls. No cut-off for these calls is given here.

Tests used:
RBL-2H3 [1] = experiment: Anti-allergic activity in RBL2H3 cells assessed as inhibition of anti-DNP-IgE-induced degranulation at 1000 uM incubated for 20 mins followed by DNP-labeled human serum albumin addition measured after 1 hr by beta-hexosaminidase release assay; format: functional, cell-based; settings: Rattus norvegicus
Method in brief: (§1)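 DNP-IgE-sensitized RBL-2H3 cells were pretreated with test samples for 20 min, with 75 μM oxatomide as positive control, then stimulated with DNP-HSA for 1 h. Degranulation was read as β-hexosaminidase release. Compounds were dissolved in culture medium containing cyclodextrin (CD). Data are the mean of three independent cultures ± SD, compared with control by Dunnett's test.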

RBL-2H3 [2] = experiment: Anti-allergic activity in RBL2H3 cells assessed as inhibition of anti-DNP-IgE-induced degranulation incubated for 20 mins followed by DNP-labeled human serum albumin addition measured after 1 hr by beta-hexosaminidase release assay; format: functional, cell-based; settings: Rattus norvegicus; method in brief: as §1
[3] = Drug metabolism in RBL2H3 cells assessed as esterase-mediated vanillic acid formation; format: ADME, cell-based; settings: rat, rbl-2h3
[4] = Cytotoxicity in RBL2H3 cells; format: cell-based; settings: rat, rbl-2h3
[5] = Solubility of compound in water; format: physicochemical; settings: buffer
[6] = Drug metabolism in RBL2H3 cells assessed as esterase-mediated butanol formation; format: ADME, cell-based; settings: rat, rbl-2h3
RBL-2H3 [7] = experiment: Anti-allergic activity in RBL2H3 cells assessed as inhibition of anti-DNP-IgE-induced degranulation at 30 to 300 uM incubated for 20 mins followed by DNP-labeled human serum albumin addition measured after 1 hr by beta-hexosaminidase release assay; format: functional, cell-based; settings: Rattus norvegicus; method in brief: as §1
[8] = Drug level in RBL2H3 cells treated with butyl vanillate assessed as esterase-mediated compound formation; format: ADME, cell-based; settings: rat, rbl-2h3
[9] = Drug level in RBL2H3 cells treated with ferulic acid; format: ADME, cell-based; settings: rat, rbl-2h3
RBL-2H3 [10] = experiment: Anti-allergic activity in RBL2H3 cells assessed as inhibition of anti-DNP-IgE-induced degranulation at 100 to 1000 uM incubated for 20 mins followed by DNP-labeled human serum albumin addition measured after 1 hr by beta-hexosaminidase release assay; format: functional, cell-based; settings: Rattus norvegicus; method in brief: as §1
[11] = Increase in anti-DNP-IgE-induced degranulation in RBL2H3 cells incubated for 20 mins followed by DNP-labeled human serum albumin addition measured after 1 hr by beta-hexosaminidase release assay; format: cell-based; settings: rat, rbl-2h3, 1 h; method in brief: as §1
[12] = Drug metabolism in RBL2H3 cells assessed as vanillin and vanillic acid formation; format: ADME, cell-based; settings: rat, rbl-2h3

For COC(=O)c1ccc(O)c(OC)c1 [METHYL VANILLATE], the inhibition (RBL-2H3 [1]) was “Active” and the IC50 (RBL-2H3 [2]) was 640 µM.
In the case of CCCCOC(=O)c1ccc(O)c(OC)c1, the Drug metabolism [3] is reported as “metabolite_detected”, the Activity [4] is reported as “Non-toxic” and the solubility [5] is reported as “soluble”. The IC50 (RBL-2H3 [2]) was 198 µM and the Drug metabolism [6] was “metabolite_detected”.
In the case of CCCCOC(=O)c1ccc(OC)cc1, the inhibition (RBL-2H3 [7]) is reported as “inactive”.
For CCCCOC(=O)c1ccc(OC)c(O)c1, the inhibition (RBL-2H3 [7]) was “Active”.
In the case of CCOC(=O)CCc1ccc(O)c(OC)c1, the inhibition (RBL-2H3 [7]) is reported as “inactive”.
In the case of CCCCOC(=O)c1cccc(OC)c1, the inhibition (RBL-2H3 [7]) is reported as “inactive”.
CCCOC(=O)c1ccc(O)c(OC)c1 gave an IC50 (RBL-2H3 [2]) of 294 µM.
For CCCCOC(=O)c1ccc(O)cc1, the inhibition (RBL-2H3 [7]) was “Active”.
With COc1cc(C(=O)O)ccc1O [VANILLIC ACID] the Drug metabolism [8] was “metabolite_detected”, the Drug metabolism [9] was “metabolite_detected” and the inhibition (RBL-2H3 [10]) was “inactive”.
For CCCOC(=O)Cc1ccc(O)c(OC)c1, the inhibition (RBL-2H3 [7]) was “inactive”.
In the case of COc1cc(C=O)ccc1O [VANILLIN], the Drug metabolism [9] is reported as “metabolite_detected” and the inhibition (RBL-2H3 [10]) is reported as “inactive”.
For CCCCCCCCOC(=O)c1ccc(O)c(OC)c1, the Activity [4] was “Toxic” and the Activity [11] was “Toxic”.
With CCCCOC(=O)c1cccc(O)c1 the inhibition (RBL-2H3 [7]) was “Active”.
Work on COc1cc(C(=O)OC(C)C)ccc1O yielded an IC50 (RBL-2H3 [2]) of 415 µM.
For CCCCOC(=O)c1ccccc1, the inhibition (RBL-2H3 [7]) was “inactive”.
In the case of COc1cc(/C=C/C(=O)O)ccc1O [FERULATE], the Drug metabolism [12] is reported as “metabolite_detected” and the inhibition (RBL-2H3 [2]) is reported as “Active”.
